Measured values taken from ChEMBL document CHEMBL3864151, “Discovery of imidazopyridazines as potent Pim-1/2 kinase inhibitors” (Bioorg Med Chem Lett, 2016).

Experiments:
[1] = Intrinsic clearance in rat liver microsomes at 1 uM after 30 mins by LC-MS HRMS analysis; assay type: ADME; conditions: read-out: CLH
[2] = Intrinsic clearance in human liver microsomes at 1 uM after 30 mins by LC-MS HRMS analysis; assay type: ADME; conditions: read-out: CLH
[3] = target: Serine/threonine-protein kinase pim-1 (Homo sapiens, UniProt P11309); experiment: Inhibition of recombinant Pim1 (unknown origin) by electrochemiluminescence assay
[4] = target: Serine/threonine-protein kinase pim-2 (Homo sapiens, UniProt Q9P1W9); experiment: Inhibition of recombinant Pim2 (unknown origin) by electrochemiluminescence assay
[5] = target: Serine/threonine-protein kinase PIM (Homo sapiens, UniProt P11309+Q9P1W9+Q86V86); experiment: Inhibition of Pim1/2 in human KMS-12 cells assessed as decrease in BAD phosphorylation at Ser112 by Western blot method; assay type: cell-based
[6] = Clearance in Sprague-Dawley rat at 2 mg/kg, iv; assay type: ADME, organism-based; conditions: in vivo; for clearance: Sprague-Dawley
Procedure, shortened: (§1)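 Male Sprague Dawley rats, 3 animals per dosing route, mean values. iv dose 2 mg/kg as a solution in DMSO; po dose 5 mg/kg in 1% Tween 80, 2% HPMC, 97% water/methanesulfonic acid pH 2.2.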

[7] = Volume of distribution at steady state in Sprague-Dawley rat at 2 mg/kg, iv; assay type: ADME, organism-based; conditions: in vivo, read-out: Vdss; procedure, shortened: as §1
[8] = Mean residence time in Sprague-Dawley rat at 2 mg/kg, iv; assay type: ADME, organism-based; conditions: in vivo; procedure, shortened: as §1
[9] = AUC (0 to infinity) in Sprague-Dawley rat at 5 mg/kg, po; assay type: ADME, organism-based; set-up: dose 5 mg/kg, route oral, time infinity; conditions: in vivo; for AUC(0-inf): Sprague-Dawley; procedure, shortened: as §1
[10] = Oral bioavailability in Sprague-Dawley rat at 5 mg/kg; assay type: ADME, organism-based; conditions: in vivo; for bioavailability: Sprague-Dawley; procedure, shortened: as §1
[11] = Clearance in Sprague-Dawley rat at 2 mg/kg, iv relative to liver blood flow; assay type: ADME, organism-based; conditions: in vivo; procedure, shortened: as §1
[12] = target: Voltage-gated inwardly rectifying potassium channel KCNH2 (Homo sapiens, UniProt Q12809); experiment: Inhibition of radiolabeled dofetilide binding to human ERG expressed in HEK293 cells
Sequence of Voltage-gated inwardly rectifying potassium channel KCNH2 (Q12809 whole entry): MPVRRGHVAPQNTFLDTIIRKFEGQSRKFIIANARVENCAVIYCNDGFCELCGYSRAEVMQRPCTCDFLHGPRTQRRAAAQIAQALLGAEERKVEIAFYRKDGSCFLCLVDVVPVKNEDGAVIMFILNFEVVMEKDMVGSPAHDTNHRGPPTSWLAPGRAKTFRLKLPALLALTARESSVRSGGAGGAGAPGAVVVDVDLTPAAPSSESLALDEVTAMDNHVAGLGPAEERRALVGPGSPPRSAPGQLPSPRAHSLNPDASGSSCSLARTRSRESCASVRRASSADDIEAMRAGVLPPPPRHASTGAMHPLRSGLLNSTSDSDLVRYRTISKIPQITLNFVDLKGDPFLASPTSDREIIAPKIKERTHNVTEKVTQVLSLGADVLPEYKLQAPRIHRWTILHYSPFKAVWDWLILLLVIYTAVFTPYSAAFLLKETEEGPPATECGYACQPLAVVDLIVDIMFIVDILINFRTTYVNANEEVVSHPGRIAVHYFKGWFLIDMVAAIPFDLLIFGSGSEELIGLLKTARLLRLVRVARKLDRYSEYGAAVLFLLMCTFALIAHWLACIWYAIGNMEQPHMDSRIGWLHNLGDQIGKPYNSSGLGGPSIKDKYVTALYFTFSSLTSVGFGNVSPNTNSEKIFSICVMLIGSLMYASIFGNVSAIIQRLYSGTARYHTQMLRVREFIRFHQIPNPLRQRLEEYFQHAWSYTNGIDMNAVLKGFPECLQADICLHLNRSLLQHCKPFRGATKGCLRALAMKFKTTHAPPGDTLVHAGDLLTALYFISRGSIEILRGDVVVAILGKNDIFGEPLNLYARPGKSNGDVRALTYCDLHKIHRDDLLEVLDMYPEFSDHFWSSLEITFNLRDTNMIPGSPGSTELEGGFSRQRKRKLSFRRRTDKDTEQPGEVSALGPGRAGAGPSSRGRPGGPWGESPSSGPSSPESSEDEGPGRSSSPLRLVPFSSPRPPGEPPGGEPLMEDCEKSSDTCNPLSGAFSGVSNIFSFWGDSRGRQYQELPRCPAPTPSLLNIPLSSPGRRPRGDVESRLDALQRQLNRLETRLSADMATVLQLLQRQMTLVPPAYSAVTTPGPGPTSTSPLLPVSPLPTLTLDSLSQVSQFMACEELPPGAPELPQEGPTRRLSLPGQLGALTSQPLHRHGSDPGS

Sequence of Serine/threonine-protein kinase pim-2 (Q9P1W9 whole entry): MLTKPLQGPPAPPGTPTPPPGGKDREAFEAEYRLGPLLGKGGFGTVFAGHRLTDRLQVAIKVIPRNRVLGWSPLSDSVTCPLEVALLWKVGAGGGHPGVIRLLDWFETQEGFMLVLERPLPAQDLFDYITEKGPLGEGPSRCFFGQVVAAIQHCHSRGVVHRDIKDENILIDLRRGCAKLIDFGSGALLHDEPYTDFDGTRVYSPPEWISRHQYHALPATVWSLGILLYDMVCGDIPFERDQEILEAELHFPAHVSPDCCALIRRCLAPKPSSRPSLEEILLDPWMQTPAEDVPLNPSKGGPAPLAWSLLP
Sequence of Serine/threonine-protein kinase pim-1 (P11309 whole entry): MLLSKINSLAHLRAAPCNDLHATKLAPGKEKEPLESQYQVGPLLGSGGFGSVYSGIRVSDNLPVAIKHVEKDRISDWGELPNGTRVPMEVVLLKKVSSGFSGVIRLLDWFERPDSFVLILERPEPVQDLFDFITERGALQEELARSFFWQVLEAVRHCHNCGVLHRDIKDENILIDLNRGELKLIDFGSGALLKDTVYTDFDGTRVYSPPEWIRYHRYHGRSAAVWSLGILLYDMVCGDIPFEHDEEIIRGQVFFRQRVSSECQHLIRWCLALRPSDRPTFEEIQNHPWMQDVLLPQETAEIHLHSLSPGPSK

N[C@@H]1CN(c2ccncc2Nc2ncc3ccc(-c4c(F)cccc4F)nn23)CC[C@H]1F
microsomal CLint at 1 µM [1]: > 399 µL/min/mg | microsomal CLint at 1 µM [2]: 443 µL/min/mg

C[C@@H]1CCN(c2ccncc2Nc2ncc3ccc(-c4c(F)cccc4F)nn23)C[C@H]1N
IC50 [3]: 0.035 nM | IC50 [4]: 0.18 nM | IC50 [5]: 212 nM | microsomal CLint at 1 µM [1]: 219 µL/min/mg | microsomal CLint at 1 µM [2]: 71 µL/min/mg

N[C@H]1CCCN(c2ncncc2Nc2ncc3ccc(-c4c(F)cccc4F)nn23)C1
IC50 [5]: > 15800 nM | microsomal CLint at 1 µM [1]: 110 µL/min/mg | microsomal CLint at 1 µM [2]: 28 µL/min/mg

C[C@H]1CCN(c2ccncc2Nc2ncc3ccc(-c4c(F)cccc4F)nn23)C[C@H]1N
IC50 [3]: 0.26 nM | IC50 [5]: 2982 nM | microsomal CLint at 1 µM [1]: > 399 µL/min/mg | microsomal CLint at 1 µM [2]: 130 µL/min/mg

N[C@@H]1CCCN(c2ccncc2Nc2ncc3ccc(-c4c(F)cccc4F)nn23)C1
microsomal CLint at 1 µM [1]: 280 µL/min/mg | microsomal CLint at 1 µM [2]: 90 µL/min/mg

N[C@H]1CCCN(c2ccncc2Nc2ncc3ccc(-c4ncccc4F)nn23)C1
microsomal CLint at 1 µM [1]: 40 µL/min/mg | microsomal CLint at 1 µM [2]: 36 µL/min/mg | clearance [6]: 11.7 mL/min/kg | Vd [7]: 3.3 L/kg | MRT [8]: 4.1 h | AUC(0-inf) [9]: 7.3 µM·h | bioavailability [10]: 28% | CL [11]: 21%

N[C@H]1CCCN(c2ccncc2Nc2ncc3ccc(-c4c(F)cccc4F)nn23)C1
IC50 [3]: 0.07 to 0.1 nM | IC50 [5]: 403 nM | microsomal CLint at 1 µM [1]: 130 µL/min/mg | microsomal CLint at 1 µM [2]: 66 µL/min/mg | CL [6]: 23.3 mL/min/kg | Vd [7]: 7.9 L/kg | MRT [8]: 5.6 h | AUC [9]: 3.7 µM·h | F [10]: 16% | CL [11]: 40%

N[C@H]1CCCN(c2ccncc2Nc2ncc3ccc(-c4ccc(F)cc4F)nn23)C1
IC50 [3]: 0.38 nM | IC50 [4]: 3.1 nM | IC50 [5]: 1761 nM | microsomal CLint at 1 µM [1]: 132 µL/min/mg | microsomal CLint at 1 µM [2]: 31 µL/min/mg

N[C@H]1CCCN(c2ccnc(NC(=O)c3c[nH]c4ccc(-c5ccccc5F)nc34)c2)C1
IC50 [3]: 65 nM | IC50 [4]: 314 nM

N[C@H]1CCC[C@@H](c2ccncc2Nc2ncc3ccc(-c4c(F)cccc4F)nn23)C1 (racemic)
IC50 [3]: 3.7 nM | IC50 [5]: 5120 nM | microsomal CLint at 1 µM [1]: 106 µL/min/mg | microsomal CLint at 1 µM [2]: < 10 µL/min/mg

C[C@@H]1[C@@H](N)CCCN1c1ccncc1Nc1ncc2ccc(-c3c(F)cccc3F)nn12
microsomal CLint at 1 µM [1]: 344 µL/min/mg | microsomal CLint at 1 µM [2]: 79 µL/min/mg

C[C@@H]1CC[C@H](N)CN1c1ccncc1Nc1ncc2ccc(-c3cccc(F)n3)nn12
microsomal CLint at 1 µM [1]: 194 µL/min/mg | microsomal CLint at 1 µM [2]: 71 µL/min/mg

N[C@H]1CCCN(c2ccncc2Nc2ncc3ccc(-c4ccccc4Cl)nn23)C1
IC50 [4]: 3.4 nM | IC50 [5]: 2668 nM | microsomal CLint at 1 µM [1]: 122 µL/min/mg | microsomal CLint at 1 µM [2]: 90 µL/min/mg

C[C@]1(N)CCCN(c2ccncc2Nc2ncc3ccc(-c4c(F)cccc4F)nn23)C1 (racemic)
microsomal CLint at 1 µM [1]: 311 µL/min/mg | microsomal CLint at 1 µM [2]: 91 µL/min/mg

N[C@H]1CCCN(c2ccncc2Nc2ncc3ccc(-c4cccnc4F)nn23)C1
IC50 [3]: 0.23 nM | IC50 [5]: 6599 nM | microsomal CLint at 1 µM [1]: 39 µL/min/mg | microsomal CLint at 1 µM [2]: 34 µL/min/mg

N[C@H]1CCN(c2ccncc2Nc2ncc3ccc(-c4c(F)cccc4F)nn23)C1
microsomal CLint at 1 µM [1]: < 14 µL/min/mg | microsomal CLint at 1 µM [2]: 15 µL/min/mg

N[C@H]1CCCN(c2ccncc2Nc2ncc3ccc(-c4ccccc4F)nn23)C1
IC50 [3]: 0.23 nM | IC50 [4]: 1.6 nM | IC50 [5]: 1536 nM | microsomal CLint at 1 µM [1]: 120 µL/min/mg | microsomal CLint at 1 µM [2]: 48 µL/min/mg

C[C@@H]1C[C@H](N)CN(c2ccncc2Nc2ncc3ccc(-c4ncccc4F)nn23)C1
microsomal CLint at 1 µM [1]: 91 µL/min/mg | microsomal CLint at 1 µM [2]: 33 µL/min/mg | clearance [6]: 26.7 mL/min/kg | Vd [7]: 6.7 L/kg | MRT [8]: 4.3 h | AUC(0-inf) [9]: 3.2 µM·h | bioavailability [10]: 60%

N[C@H]1CCCN(c2ccncc2Nc2ncc3ccc(-c4ccc(Cl)cc4Cl)nn23)C1
IC50 [3]: 1.8 nM | IC50 [5]: 5007 nM | microsomal CLint at 1 µM [1]: 260 µL/min/mg | microsomal CLint at 1 µM [2]: 100 µL/min/mg

N[C@H]1CCCN(c2sncc2Nc2ncc3ccc(-c4c(F)cccc4F)nn23)C1
IC50 [3]: 56 nM | IC50 [4]: 148 nM | microsomal CLint at 1 µM [1]: 167 µL/min/mg | microsomal CLint at 1 µM [2]: 28 µL/min/mg

N[C@H]1C[C@@H](F)CN(c2ccncc2Nc2ncc3ccc(-c4c(F)cccc4F)nn23)C1
IC50 [3]: 0.78 nM | IC50 [5]: 983 nM | microsomal CLint at 1 µM [1]: 143 µL/min/mg | microsomal CLint at 1 µM [2]: 51 µL/min/mg

N[C@H]1CCCN(c2ccccc2Nc2ncc3ccc(-c4c(F)cccc4F)nn23)C1
IC50 [5]: 3440 nM | microsomal CLint at 1 µM [1]: 63 µL/min/mg | microsomal CLint at 1 µM [2]: 82 µL/min/mg

C[C@H]1C[C@H](N)CN(c2ccncc2Nc2ncc3ccc(-c4c(F)cccc4F)nn23)C1
microsomal CLint at 1 µM [1]: 347 µL/min/mg | microsomal CLint at 1 µM [2]: 111 µL/min/mg

N[C@H]1CCCN(c2ccncc2Nc2ncc3ccc(-c4ccccn4)nn23)C1
IC50 [5]: 1760 nM | microsomal CLint at 1 µM [1]: < 10 µL/min/mg | microsomal CLint at 1 µM [2]: < 10 µL/min/mg

N[C@H]1CCCN(c2ccncc2Nc2ncc3ccc(-c4nccs4)nn23)C1
IC50 [4]: 2.9 nM | IC50 [5]: 602 nM | microsomal CLint at 1 µM [1]: 54 µL/min/mg | microsomal CLint at 1 µM [2]: 27 µL/min/mg

C[C@@H]1CC[C@H](N)CN1c1ccncc1Nc1ncc2ccc(-c3c(F)cccc3F)nn12
microsomal CLint at 1 µM [1]: > 399 µL/min/mg | microsomal CLint at 1 µM [2]: 203 µL/min/mg | clearance [6]: 91.7 mL/min/kg | Vd [7]: 21.7 L/kg | MRT [8]: 4 h | AUC(0-inf) [9]: 3.3 µM·h | bioavailability [10]: 141% | IC50 [12]: 19700 nM

C[C@H]1[C@@H](N)CCCN1c1ccncc1Nc1ncc2ccc(-c3c(F)cccc3F)nn12
microsomal CLint at 1 µM [1]: 312 µL/min/mg

O[C@H]1CCCN(c2ccncc2Nc2ncc3ccc(-c4c(F)cccc4F)nn23)C1
IC50 [3]: 2.9 nM | IC50 [5]: 4807 nM | microsomal CLint at 1 µM [1]: > 399 µL/min/mg | microsomal CLint at 1 µM [2]: 472 µL/min/mg

N[C@H]1CCCN(c2cnccc2Nc2ncc3ccc(-c4c(F)cccc4F)nn23)C1
microsomal CLint at 1 µM [1]: 61 µL/min/mg | microsomal CLint at 1 µM [2]: 67 µL/min/mg

N[C@H]1CCCN(c2ccncc2Nc2ncc3ccc(Cl)nn23)C1
microsomal CLint at 1 µM [1]: 27 µL/min/mg | microsomal CLint at 1 µM [2]: 18 µL/min/mg

CN[C@H]1CCCN(c2ccncc2Nc2ncc3ccc(-c4c(F)cccc4F)nn23)C1
microsomal CLint at 1 µM [1]: 185 µL/min/mg | microsomal CLint at 1 µM [2]: 66 µL/min/mg

Fc1cccc(F)c1-c1ccc2cnc(Nc3cnccc3N3CCCCC3)n2n1
microsomal CLint at 1 µM [1]: > 399 µL/min/mg | microsomal CLint at 1 µM [2]: 399 µL/min/mg

C[C@H]1CC[C@H](N)CN1c1ccncc1Nc1ncc2ccc(-c3c(F)cccc3F)nn12
microsomal CLint at 1 µM [1]: 477 µL/min/mg | microsomal CLint at 1 µM [2]: 80 µL/min/mg
